Experimental findings from ChEMBL document CHEMBL1131035, “Tripeptide aldehyde inhibitors of human rhinovirus 3C protease: design, synthesis, biological evaluation, and cocrystal structure solution of P1 glutamine isosteric replacements” (J Med Chem, 1998) are described below.

Where a name gives a salt, the structure may show the parent alone. Non-standard residues stand in square brackets, D forms with d. Residues, ends and D or L forms follow the SMILES beside them. *: point of attachment. Met(O) = CS(=O)CC[C@H](N)C(=O)O; Isobutyryl = CC(C)C(=O)*; Cbz = O=C(OCc1ccccc1)*; Dap = NC[C@H](N)C(=O)O; Tfa = O=C(C(F)(F)F)*; Ms = CS(=O)(=O)*; Moc = COC(=O)*; For = O=C*

Usually EC50 stands for the concentration giving half of the maximal effect. Broadly, the Ki is the equilibrium dissociation constant of an inhibitor or competing ligand from its target. Read a low Ki as higher affinity.

The subject of the first data set is Human rhinovirus sp. The data set can be described thus: Effective concentration in HRV-14 infected H1- HeLa cells by protection assay. Format: functional, organism-based.
Conditions: not given
The procedure, abridged:
(§1)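 Cell protection assay in H1-HeLa cells infected with the named HRV serotype, using virus stocks propagated in H1-HeLa cells. Values reported are the 50% effective concentration (EC50), the 50% toxic concentration (TC50) and the therapeutic index (TI).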
On to `CC(C)C[C@H](NC(=O)OCc1ccccc1)C(=O)N[C@@H](Cc1ccccc1)C(=O)N[C@H](C=O)CNC(=O)c1ccno1`, for which the EC50 is 1.5 µM.

On to `CC(C)C[C@H](NC(=O)OCc1ccccc1)C(=O)N[C@@H](Cc1ccccc1)C(=O)N[C@H](C=O)CC[S+](C)[O-]` (stereo partly drawn) (Cbz-Leu-Phe-[Met(O)]-aldehyde), for which the EC50 came to 4.5 µM.

For the molecule `CC(C)C[C@H](NC(=O)OCc1ccccc1)C(=O)N[C@@H](Cc1ccccc1)C(=O)N[C@H](C=O)CCC(=O)NC(c1ccccc1)(c1ccccc1)c1ccccc1`, the EC50 is > 15.8 µM.

Molecule `CC(C)C[C@H](NC(=O)OCc1ccccc1)C(=O)N[C@@H](Cc1ccccc1)C(=O)N[C@H](C=O)CNC(=O)C(C)C` (Cbz-Leu-Phe-[Dap](Isobutyryl)-aldehyde) displayed an EC50 of 4 µM.

The molecule `CC(C)C[C@H](NC(=O)OCc1ccccc1)C(=O)N[C@@H](Cc1ccccc1)C(=O)N[C@H](C=O)CNS(C)(=O)=O` (Cbz-Leu-Phe-[Dap](Ms)-aldehyde) showed an EC50 of 20 µM.

The molecule `CC(C)C[C@H](NC(=O)OCc1ccccc1)C(=O)N[C@@H](Cc1ccccc1)C(=O)N[C@H](C=O)CNC(=O)C(F)(F)F` (Cbz-Leu-Phe-[Dap](Tfa)-aldehyde) returned an EC50 of 1.8 µM.

As for `COC(=O)NC[C@@H](C=O)NC(=O)[C@H](Cc1ccccc1)NC(=O)[C@H](CC(C)C)NC(=O)OCc1ccccc1` (Cbz-Leu-Phe-[Dap](Moc)-aldehyde), the midpoint of the response, the EC50, lay at 5 µM.

`CC(C)C[C@H](NC(=O)OCc1ccccc1)C(=O)N[C@@H](Cc1ccccc1)C(=O)N[C@H](C=O)CN1CCCC1=O` displayed an EC50 of 4 µM.

As for `CC(C)C[C@H](NC(=O)OCc1ccccc1)C(=O)N[C@@H](Cc1ccccc1)C(=O)N[C@H](C=O)CNC=O` (Cbz-Leu-Phe-[Dap](For)-aldehyde), a half-maximal response (EC50) required 1.6 µM.

For the next data set, the target named is T1, Human rhinovirus A protease (Human rhinovirus sp., UniProt Q4U254).
T1 sequence (Q4U254 whole entry): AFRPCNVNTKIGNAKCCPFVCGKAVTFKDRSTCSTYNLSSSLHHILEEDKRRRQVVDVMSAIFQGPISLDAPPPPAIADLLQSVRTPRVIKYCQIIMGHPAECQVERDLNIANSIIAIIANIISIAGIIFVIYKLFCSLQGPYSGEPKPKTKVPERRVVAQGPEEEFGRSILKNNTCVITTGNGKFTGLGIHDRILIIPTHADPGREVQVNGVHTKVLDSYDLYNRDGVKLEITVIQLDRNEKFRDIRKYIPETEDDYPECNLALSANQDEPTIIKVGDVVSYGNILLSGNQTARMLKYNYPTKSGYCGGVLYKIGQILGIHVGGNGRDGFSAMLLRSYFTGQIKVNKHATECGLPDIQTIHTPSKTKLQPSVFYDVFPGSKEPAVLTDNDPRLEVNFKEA
The data set can be described thus: Binding affinity against HRV-14 3C protease.
Conditions: not given
An outline of the steps: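 Recombinant 3C protease of the named HRV serotype, expressed and purified. Ki was determined by a continuous fluorescence resonance energy transfer cleavage assay, with 5 mM dithiothreitol included in the assay. Reported standard deviation ±10%.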
In the case of `CC(C)C[C@H](NC(=O)OCc1ccccc1)C(=O)N[C@@H](Cc1ccccc1)C(=O)N[C@H](C=O)CNC(=O)c1ccno1`, the Ki came to 0.005 µM.

As to `CC(C)C[C@H](NC(=O)OCc1ccccc1)C(=O)N[C@@H](Cc1ccccc1)C(=O)N[C@H](C=O)CC[S+](C)[O-]` (stereo partly drawn) (Cbz-Leu-Phe-[Met(O)]-aldehyde), the Ki stood at 0.005 µM.

Turning to `CC(C)C[C@H](NC(=O)OCc1ccccc1)C(=O)N[C@@H](Cc1ccccc1)C(=O)N[C@H](C=O)CCC(=O)NC(c1ccccc1)(c1ccccc1)c1ccccc1`, the Ki was 0.04 µM.

`CC(C)C[C@H](NC(=O)OCc1ccccc1)C(=O)N[C@@H](Cc1ccccc1)C(=O)N[C@H](C=O)CNC(=O)C(C)C` (Cbz-Leu-Phe-[Dap](Isobutyryl)-aldehyde) displayed a Ki of 0.018 µM.

As for `CC(C)C[C@H](NC(=O)OCc1ccccc1)C(=O)N[C@@H](Cc1ccccc1)C(=O)N[C@H](C=O)CNS(C)(=O)=O` (Cbz-Leu-Phe-[Dap](Ms)-aldehyde), the affinity, expressed as Ki, was 0.64 µM.

The molecule `CC(C)C[C@H](NC(=O)OCc1ccccc1)C(=O)N[C@@H](Cc1ccccc1)C(=O)N[C@H](C=O)CNC(=O)C(F)(F)F` (Cbz-Leu-Phe-[Dap](Tfa)-aldehyde) registered a Ki of 0.146 µM.

`COC(=O)NC[C@@H](C=O)NC(=O)[C@H](Cc1ccccc1)NC(=O)[C@H](CC(C)C)NC(=O)OCc1ccccc1` (Cbz-Leu-Phe-[Dap](Moc)-aldehyde) yielded a Ki of 0.132 µM.

Regarding `CC(C)C[C@H](NC(=O)OCc1ccccc1)C(=O)N[C@@H](Cc1ccccc1)C(=O)N[C@H](C=O)CN1CCCC1=O`, the affinity corresponds to a Ki of 0.052 µM.

Regarding `CC(C)C[C@H](NC(=O)OCc1ccccc1)C(=O)N[C@@H](Cc1ccccc1)C(=O)N[C@H](C=O)CNC=O` (Cbz-Leu-Phe-[Dap](For)-aldehyde), the Ki worked out at 0.073 µM.

Test system in the next data set: not listed separately
The data set can be described thus: Toxic concentration on HRV-14 infected H1- HeLa cells by protection assay. Format: toxicity, cell-based. Particulars: human, H1-HeLa cells infected with HRV-14; read-out: TC50 (the source's name). An outline of the steps:
as §1
Consider `CC(C)C[C@H](NC(=O)OCc1ccccc1)C(=O)N[C@@H](Cc1ccccc1)C(=O)N[C@H](C=O)CNC(=O)c1ccno1`, for which the CC50 was determined as 59.5 µM.

For the molecule `CC(C)C[C@H](NC(=O)OCc1ccccc1)C(=O)N[C@@H](Cc1ccccc1)C(=O)N[C@H](C=O)CC[S+](C)[O-]` (stereo partly drawn) (Cbz-Leu-Phe-[Met(O)]-aldehyde), the CC50 was > 100 µM.

In the case of `CC(C)C[C@H](NC(=O)OCc1ccccc1)C(=O)N[C@@H](Cc1ccccc1)C(=O)N[C@H](C=O)CCC(=O)NC(c1ccccc1)(c1ccccc1)c1ccccc1`, the CC50 came out at 15.8 µM.

On to `CC(C)C[C@H](NC(=O)OCc1ccccc1)C(=O)N[C@@H](Cc1ccccc1)C(=O)N[C@H](C=O)CNC(=O)C(C)C` (Cbz-Leu-Phe-[Dap](Isobutyryl)-aldehyde), for which the CC50 worked out at 18 µM.

`CC(C)C[C@H](NC(=O)OCc1ccccc1)C(=O)N[C@@H](Cc1ccccc1)C(=O)N[C@H](C=O)CNS(C)(=O)=O` (Cbz-Leu-Phe-[Dap](Ms)-aldehyde): the CC50 worked out at 63 µM.

For `CC(C)C[C@H](NC(=O)OCc1ccccc1)C(=O)N[C@@H](Cc1ccccc1)C(=O)N[C@H](C=O)CNC(=O)C(F)(F)F` (Cbz-Leu-Phe-[Dap](Tfa)-aldehyde), the CC50 amounted to 25 µM.

As to `COC(=O)NC[C@@H](C=O)NC(=O)[C@H](Cc1ccccc1)NC(=O)[C@H](CC(C)C)NC(=O)OCc1ccccc1` (Cbz-Leu-Phe-[Dap](Moc)-aldehyde), the CC50 is 56.2 µM.

As to `CC(C)C[C@H](NC(=O)OCc1ccccc1)C(=O)N[C@@H](Cc1ccccc1)C(=O)N[C@H](C=O)CN1CCCC1=O`, the CC50 is > 100 µM.

Take `CC(C)C[C@H](NC(=O)OCc1ccccc1)C(=O)N[C@@H](Cc1ccccc1)C(=O)N[C@H](C=O)CNC=O` (Cbz-Leu-Phe-[Dap](For)-aldehyde): the CC50 was 206 µM.

Test system in a further data set: not listed separately
The experiment in a line: Therapeutic Index against HRV-14 virus infection. Format: organism-based. Particulars: rhinovirus b14, H1-HeLa cells; read-out: TI. An outline of the steps: as §1
For `CC(C)C[C@H](NC(=O)OCc1ccccc1)C(=O)N[C@@H](Cc1ccccc1)C(=O)N[C@H](C=O)CNC(=O)c1ccno1`, the selectivity ratio stood at 40.

Consider `CC(C)C[C@H](NC(=O)OCc1ccccc1)C(=O)N[C@@H](Cc1ccccc1)C(=O)N[C@H](C=O)CC[S+](C)[O-]` (stereo partly drawn) (Cbz-Leu-Phe-[Met(O)]-aldehyde), for which the selectivity ratio was > 22.

Turning to `CC(C)C[C@H](NC(=O)OCc1ccccc1)C(=O)N[C@@H](Cc1ccccc1)C(=O)N[C@H](C=O)CNC(=O)C(C)C` (Cbz-Leu-Phe-[Dap](Isobutyryl)-aldehyde), the selectivity ratio was 5.

In the case of `CC(C)C[C@H](NC(=O)OCc1ccccc1)C(=O)N[C@@H](Cc1ccccc1)C(=O)N[C@H](C=O)CNS(C)(=O)=O` (Cbz-Leu-Phe-[Dap](Ms)-aldehyde), the selectivity ratio turned out to be 3.

On to `CC(C)C[C@H](NC(=O)OCc1ccccc1)C(=O)N[C@@H](Cc1ccccc1)C(=O)N[C@H](C=O)CNC(=O)C(F)(F)F` (Cbz-Leu-Phe-[Dap](Tfa)-aldehyde), for which the selectivity ratio stood at 14.

Consider `COC(=O)NC[C@@H](C=O)NC(=O)[C@H](Cc1ccccc1)NC(=O)[C@H](CC(C)C)NC(=O)OCc1ccccc1` (Cbz-Leu-Phe-[Dap](Moc)-aldehyde), for which the selectivity ratio came out at 11.

As for `CC(C)C[C@H](NC(=O)OCc1ccccc1)C(=O)N[C@@H](Cc1ccccc1)C(=O)N[C@H](C=O)CN1CCCC1=O`, the selectivity ratio is > 25.

Take `CC(C)C[C@H](NC(=O)OCc1ccccc1)C(=O)N[C@@H](Cc1ccccc1)C(=O)N[C@H](C=O)CNC=O` (Cbz-Leu-Phe-[Dap](For)-aldehyde): the selectivity ratio was 129.
